Assay results published in publication PMC4002122 (Chemical Research in Toxicology, 2014).

How the values were obtained:
Format in all cases: in vitro ADME
Conditions in all cases: 250 μM substrate, 5 μg protein, 60 min, 37 °C
UGT1A7 = target: T1, UGT1A7 (Homo sapiens, UniProt Q9HAW7); assay: Screening of recombinant UGT1A7 for glucuronidation activity
T1 sequence (Q9HAW7 26-530): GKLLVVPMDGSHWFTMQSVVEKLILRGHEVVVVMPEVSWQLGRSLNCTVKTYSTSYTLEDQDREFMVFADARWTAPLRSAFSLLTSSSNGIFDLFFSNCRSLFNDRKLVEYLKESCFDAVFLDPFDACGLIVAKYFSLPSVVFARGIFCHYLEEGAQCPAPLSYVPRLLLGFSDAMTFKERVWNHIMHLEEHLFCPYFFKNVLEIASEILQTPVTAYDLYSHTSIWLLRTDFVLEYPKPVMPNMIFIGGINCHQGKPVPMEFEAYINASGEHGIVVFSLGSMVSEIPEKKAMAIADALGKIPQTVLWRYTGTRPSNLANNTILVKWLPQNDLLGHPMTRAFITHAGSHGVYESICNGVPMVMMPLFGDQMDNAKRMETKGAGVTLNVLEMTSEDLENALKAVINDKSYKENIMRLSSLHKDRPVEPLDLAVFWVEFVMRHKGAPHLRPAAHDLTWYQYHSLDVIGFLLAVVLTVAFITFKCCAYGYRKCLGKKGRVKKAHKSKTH
Procedure, shortened: (§1)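 UGT1A1, 1A3, 1A4 and 1A6–1A10 were His-tagged and expressed in baculovirus-infected Sf9 cells; UGT2B4, 2B7, 2B15 and 2B17 were commercial membranes run per supplier protocol. 5 μg membrane protein with 250 μM substrate, 2 mM UDP-GlcUA, Tris–HCl pH 7.4, MgCl2, saccharolactone, 2% DMSO; 37 °C, 60 min; no-substrate controls. Products measured by HPLC-UV/vis; β-glucuronidase hydrolysis separated O- from carboxyl glucuronides.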

UGT1A8 = target: T2, UGT1A8 (Homo sapiens, UniProt Q9HAW9); assay: Screening of recombinant UGT1A8 for glucuronidation activity
T2 sequence (Q9HAW9 26-530): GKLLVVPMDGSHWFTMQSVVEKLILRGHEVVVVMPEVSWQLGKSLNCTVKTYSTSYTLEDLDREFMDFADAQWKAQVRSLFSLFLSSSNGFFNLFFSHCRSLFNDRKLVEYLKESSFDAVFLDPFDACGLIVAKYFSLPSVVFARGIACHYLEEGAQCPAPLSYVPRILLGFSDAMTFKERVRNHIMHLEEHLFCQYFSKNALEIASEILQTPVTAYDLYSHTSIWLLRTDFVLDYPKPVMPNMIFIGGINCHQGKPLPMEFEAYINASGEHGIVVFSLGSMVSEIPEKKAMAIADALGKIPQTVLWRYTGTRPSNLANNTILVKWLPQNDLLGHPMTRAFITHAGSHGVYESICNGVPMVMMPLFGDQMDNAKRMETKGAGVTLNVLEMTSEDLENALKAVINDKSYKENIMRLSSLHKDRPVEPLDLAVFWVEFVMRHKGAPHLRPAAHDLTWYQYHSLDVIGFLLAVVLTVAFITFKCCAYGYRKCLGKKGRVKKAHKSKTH
Procedure, shortened: as §1

UGT1A10 = target: T3, UGT1A10 (Homo sapiens, UniProt Q9HAW8); assay: Screening of recombinant UGT1A10 for glucuronidation activity
T3 sequence (Q9HAW8 26-530): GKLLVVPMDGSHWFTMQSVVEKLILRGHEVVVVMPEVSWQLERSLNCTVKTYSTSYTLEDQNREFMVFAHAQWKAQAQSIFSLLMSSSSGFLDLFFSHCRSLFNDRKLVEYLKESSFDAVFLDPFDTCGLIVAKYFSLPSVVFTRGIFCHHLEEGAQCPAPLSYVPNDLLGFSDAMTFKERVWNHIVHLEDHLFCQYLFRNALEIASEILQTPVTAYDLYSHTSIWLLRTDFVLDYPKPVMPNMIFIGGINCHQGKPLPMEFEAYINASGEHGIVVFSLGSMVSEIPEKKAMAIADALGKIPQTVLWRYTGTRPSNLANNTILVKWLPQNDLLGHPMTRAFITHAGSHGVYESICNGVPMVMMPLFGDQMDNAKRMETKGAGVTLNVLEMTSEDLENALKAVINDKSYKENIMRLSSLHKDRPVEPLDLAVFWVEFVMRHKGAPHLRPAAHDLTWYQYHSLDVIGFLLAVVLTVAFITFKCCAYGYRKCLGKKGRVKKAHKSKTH
Procedure, shortened: as §1

UGT1A4 = target: T4, UGT1A4 (Homo sapiens, UniProt P22310); assay: Screening of recombinant UGT1A4 for glucuronidation activity
T4 sequence (P22310 29-534): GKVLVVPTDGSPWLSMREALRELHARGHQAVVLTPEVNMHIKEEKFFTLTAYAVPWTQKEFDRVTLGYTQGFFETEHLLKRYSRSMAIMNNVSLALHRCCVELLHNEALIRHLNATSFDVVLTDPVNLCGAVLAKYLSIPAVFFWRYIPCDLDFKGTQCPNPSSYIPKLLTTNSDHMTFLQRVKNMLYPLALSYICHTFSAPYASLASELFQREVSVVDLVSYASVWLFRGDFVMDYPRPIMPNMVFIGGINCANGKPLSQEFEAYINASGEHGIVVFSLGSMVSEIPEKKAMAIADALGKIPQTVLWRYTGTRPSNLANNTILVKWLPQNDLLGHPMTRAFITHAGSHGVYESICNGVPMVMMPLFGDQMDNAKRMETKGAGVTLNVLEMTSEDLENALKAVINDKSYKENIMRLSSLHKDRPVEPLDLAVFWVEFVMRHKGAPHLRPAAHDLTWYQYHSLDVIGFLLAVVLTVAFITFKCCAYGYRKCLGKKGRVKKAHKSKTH
Procedure, shortened: as §1

UGT1A1 = target: T5, UGT1A1 (Homo sapiens, UniProt P22309); assay: Screening of recombinant UGT1A1 for glucuronidation activity
T5 sequence (P22309 26-533): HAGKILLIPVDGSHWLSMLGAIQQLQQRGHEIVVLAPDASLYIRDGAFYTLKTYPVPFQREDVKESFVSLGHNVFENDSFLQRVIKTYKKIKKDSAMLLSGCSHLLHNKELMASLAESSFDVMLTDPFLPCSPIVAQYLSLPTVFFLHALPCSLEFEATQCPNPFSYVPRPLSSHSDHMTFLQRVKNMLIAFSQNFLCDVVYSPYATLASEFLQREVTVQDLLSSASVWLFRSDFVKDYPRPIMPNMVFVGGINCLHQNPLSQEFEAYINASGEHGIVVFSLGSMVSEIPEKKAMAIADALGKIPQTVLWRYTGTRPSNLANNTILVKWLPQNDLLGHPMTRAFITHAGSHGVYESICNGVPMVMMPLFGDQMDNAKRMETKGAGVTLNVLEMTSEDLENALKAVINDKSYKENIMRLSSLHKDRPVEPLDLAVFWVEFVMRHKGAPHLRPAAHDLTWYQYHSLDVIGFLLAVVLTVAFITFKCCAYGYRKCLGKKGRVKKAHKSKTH
Procedure, shortened: as §1

glucuronidation activity (glucuronide formed) (UGT1A7)	glucuronidation activity (glucuronide formed) (UGT1A8)	glucuronidation activity (glucuronide formed) (UGT1A10)	glucuronidation activity (glucuronide formed) (UGT1A4)	glucuronidation activity (glucuronide formed) (UGT1A1)	SMILES
only the hydroxyl metabolite	only the hydroxyl metabolite	only the hydroxyl metabolite	not active	only the carboxyl metabolite	COc1ccc(/C=C(/C(=O)O)c2cc(OC)c(OC)c(OC)c2)cc1O [NI-12a, (E)-3-(3-hydroxy-4-methoxyphenyl)-2-(3,4,5-trimethoxyphenyl)acrylic acid]
No activity	No activity	No activity	No activity	No activity	COc1cc(/C=C/c2cc([N+](=O)[O-])c(O)c([N+](=O)[O-])c2)cc(OC)c1 [DNR-1, (E)-4-(3,5-dimethoxystyryl)-2,6-dinitrophenol]

SMILES	glucuronidation activity (glucuronide formed) (UGT1A7)	glucuronidation activity (glucuronide formed) (UGT1A8)	glucuronidation activity (glucuronide formed) (UGT1A10)	glucuronidation activity (glucuronide formed) (UGT1A4)	glucuronidation activity (glucuronide formed) (UGT1A1)
COc1ccc(C=Cc2cc(OC)cc(OC)c2/C=N/O)cc1 [NI-ST-05, (E)-2,4-dimethoxy-6-(4-methoxystyryl)benzaldehyde oxime]	inactive	inactive	catalyzed the formation of the C=N–O-glucuronide	inactive	catalyzed the formation of the C=N–O-glucuronide
